Compound activity as filed in PubChem.
Hits are enriched below; roughly 2.7% of the tested compounds scored in any of these assays.
V1aR counter: V1a receptor agonism, counter-screen for OXTR agonists | activation, % at 3 µM | P37288 | CHO-V1R cells, Fluo-8 calcium fluorescence, agonist mode; 0% DMSO, 100% 3 nM vasopressin | 320,000 compounds, 0.25% hits | AID 2797;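 active = activation above the mean activation of all tested compounds plus 3 SD, per screening run, cut at about 20% in these data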;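 note: signal is peak over basal fluorescence ratio across a 100 second FLIPR read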
OX1R antag-1: antagonists of human orexin 1 receptor; 330,000 compounds, 0.43% hits; O43613; CHO/OX1R cells, Fluo-8 calcium fluorescence, orexin A; inhibition, % at 5 µM;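 active = inhibition above its plate's threshold, mean inhibition of all tested compounds on the plate plus 3 SD, cut at about 37% in these data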;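 note: 0% = orexin A challenge wells and 100% = SB-334867-A antagonist wells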
Target sequence (O43613 whole entry, looked up): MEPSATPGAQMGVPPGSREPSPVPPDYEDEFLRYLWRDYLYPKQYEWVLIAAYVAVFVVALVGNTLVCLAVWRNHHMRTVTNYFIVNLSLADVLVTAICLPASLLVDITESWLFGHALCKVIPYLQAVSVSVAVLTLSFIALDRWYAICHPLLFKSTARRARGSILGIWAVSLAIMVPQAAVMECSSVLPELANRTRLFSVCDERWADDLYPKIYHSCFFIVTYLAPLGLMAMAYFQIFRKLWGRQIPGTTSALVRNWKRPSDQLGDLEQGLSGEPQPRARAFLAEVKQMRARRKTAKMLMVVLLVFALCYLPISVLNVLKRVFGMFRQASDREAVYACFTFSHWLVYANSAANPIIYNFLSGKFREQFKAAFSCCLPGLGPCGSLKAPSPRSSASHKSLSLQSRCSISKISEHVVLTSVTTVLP
OXTR agonist: activates the human oxytocin receptor; P30559; CHO-OTR cells, Fluo-8 calcium fluorescence; normalized: DMSO 0%, oxytocin 100%; activation, % at 3 µM; 320,000 compounds, 0.32% hits; AID 2435;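 active = activation above the mean of all tested compounds plus 3 SD, cutoff set per screening run, cut at about 20% in these data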;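 note: peak over basal fluorescence ratio from a 100 s FLIPR kinetic read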
OX1R antag-2: OX1R (human) antagonism; O43613; OX1R-expressing cells, FRET antagonist read-out; inhibition, % at 6.6 µM; 330,000 compounds, 1.8% hits; AID 485270; in the data active = inhibition mostly above about 38%, no sharp cut-off; inactive = mostly below about 40%;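 note: 0% = agonist challenge alone and 100% = reference antagonist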
OXTR potentiate: human OXTR potentiation | P30559 | CHO-OTR cells, Fluo-8 calcium fluorescence, potentiator mode; 0% = oxytocin EC15, 100% = EC100 | activation, % at 3 µM | 320,000 compounds, 0.061% hits;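 active = activation above that plate's cutoff, the mean activation of tested compounds plus 3 SD, cut at about 6.6% in these data, passing the limit was not always enough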;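 note: 100% uses oxytocin at 75 nM as the full agonist control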
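test system = CHO-OTR cells, human receptor | compound = single-point 3.0 µM | schedule = 6 min compound pre-incubation at room temperature, 100 s kinetic read | signal = Fluo-8 no-wash calcium dye fluorescence, excitation 470-495 nm, emission 515-575 nm | repeats = single well per compound, singlicate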
CHO parental Ca: signal in parental CHO cells, OX1R antagonist counter-screen. parental CHO-K1, ATP-induced calcium, Fluo-8 fluorescence. inhibition, % at 5.6 µM. 330,000 compounds, 0.63% hits. AID 463079;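 active = inhibition above that plate's mean sample inhibition plus 3 SD, cut at about 26% in these data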;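 note: 0% = ATP-challenged DMSO wells and 100% = DMSO wells without ATP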
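Assay system: untransfected parental CHO cell line. Also added: ATP agonist challenge. Dosing: one dose, 5.6 µM nominal. Measured by: Fluo-8 fluorescence. Read-out: % inhibition. Benchmarks: ATP wells versus no-ATP DMSO wells. Repeats: no replicates.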
Numbers without * were called inactive; . = no result shown.

SMILES | V1aR counter | OX1R antag-1 | OXTR agonist | OX1R antag-2 | OXTR potentiate | CHO parental Ca
COc1cc(CCc2ccccc2)c(C(=O)O)c(O)c1C/C=C(/C)CCC=C(C)C | . | 23.1 | . | 15.4 | . | 46.3*
COC(=O)c1cc(NC(=O)Nc2ccccc2)ccc1Cl | 13.2 | 31.0 | 13.8 | 37.5 | -12.9 | 49.0*
CN(C)c1c([N+](=O)[O-])cc2[nH]c(=O)[nH]c2c1[N+](=O)[O-] | 1.3 | 8.8 | -0.4 | 41.7* | -17.7 | 1.1
COc1ccc2cc(C#N)c(SCC(=O)N3CC(=O)Nc4ccccc43)nc2c1 | 0.7 | -4.5 | 0.9 | 16.1 | -1.6 | -6.2
O=C(Cc1ccc(Cl)cc1)NCC(=O)N1CCCCCC1 | -0.5 | -7.0 | -1.0 | 16.4 | -13.2 | -1.9
COc1ccc(N2CCc3c(C)nc4c(OC)cc(OC)cc4c32)cc1 | 0.8 | -16.7 | 1.2 | 52.9 | -0.6 | -10.0
Cc1cc(=O)oc2cc(NC(=O)c3c(Cl)cnn3C)ccc12 | 2.4 | -12.7 | 0.0 | 61.3* | -4.7 | -6.1
CC(=O)Nc1ccc(NC(=O)CCC(=O)Oc2ccc(C)cc2)cc1 | 0.2 | -2.5 | 0.1 | 4.9 | -15.6 | -4.7
O=C(c1ccccc1)N1N=C(C(F)(F)F)CC1(O)c1ccc(F)cc1 (stereo unspecified) | -0.4 | -46.6 | -1.8 | 21.9 | 7.9 | -22.8
COc1ccc(-n2nc3cc(N)c(Br)cc3n2)cc1 | -0.6 | -16.0 | -1.1 | 43.3* | -5.7 | -5.6
COc1cccc(N=Nc2c(N)[nH]n3c(=O)cc(-c4ccccc4)nc23)c1 | -0.9 | -10.1 | -0.5 | 0.4 | -3.5 | -19.4
CSc1nc(O)c(N=Nc2ccc(F)cc2F)c(=O)[nH]1 | 0.4 | -12.0 | -0.7 | 45.1* | 0.9 | -5.2
CCSc1nnc(NC(=O)C2CSC3(C)CCC(=O)N23)s1 (stereo unspecified) | 1.8 | -27.2 | 1.5 | 1.8 | -3.6 | -14.3
O=[N+]([O-])c1cc(NCCO)c(N2CCCCCC2)c2nonc12 | 0.6 | -21.3 | 0.6 | 46.0* | -8.1 | -3.8
Cc1ccc(-c2[nH]nc(N)c2N=Nc2ccccc2C)cc1 | -0.2 | 14.3 | 1.0 | 48.3 | -6.9 | 56.0*
CN1c2ccccc2C(C)(C)[C@]12C=Cc1cc(O)ccc1O2 | 2.9 | 20.9 | 2.9 | 4.9 | 0.5 | 47.7*
Cc1ccc(-n2c(C)cc(/C=N/NC(=O)CC3(C)OCCO3)c2C)c(C)c1 | 1.3 | -19.7 | -0.6 | 26.3 | -14.8 | -17.0
O=C(Nc1ccc(F)cc1)C1CCN(c2ncnc3c2nc2n3CCCCC2)CC1 | 3.1 | -7.8 | 0.7 | 23.8 | -16.6 | 64.6*
CN(CC(=O)Nc1c(Cl)cccc1Cl)C(=O)c1ccccc1-c1nc2ccccc2s1 | -1.2 | -45.1 | -2.2 | 38.0 | 0.4 | -32.9
CC(C)(C)C(=O)/C=c1\s/c(=C\c2ccc(-c3ccc([N+](=O)[O-])cc3)o2)c(=O)n1CC(=O)NC(N)=O | 46.8* | 71.3* | 36.2* | 8.9 | -7.7 | 64.4*
Cc1ccc(C)c(S(=O)(=O)N2CCCCC2CCNC(=O)C(=O)NCCc2ccco2)c1 (stereo unspecified) | 0.2 | -2.3 | -1.3 | 54.7* | 5.1 | -29.2
COc1cccc(NC(=O)CN(C)C(=O)c2ccccc2Sc2ccccc2C#N)c1 | 3.0 | 23.9 | 0.8 | 38.8* | -0.6 | -14.3
N#C/C(=C/c1ccc(O)cc1)C(=O)NCc1ccc(Cl)cc1 | 7.3 | -8.3 | 13.5 | 5.6 | -7.9 | -7.0
CCOc1ccc(-c2nnc(-c3cccs3)o2)cc1OCC | -0.5 | -25.3 | -2.1 | 7.2 | -10.1 | -8.7
Cc1nn(C(C)C(=O)NCCc2cccs2)c(=O)c2nn(-c3ccccc3)c(C)c12 (stereo unspecified) | 0.7 | -21.5 | 0.6 | 15.5 | -6.5 | -18.8
COC(=O)C1=C(C)N(Cc2ccccc2)C(=NCC(C)C)N[C@H]1c1cccc(F)c1 | 22.9* | 28.7 | 30.7* | 3.9 | -11.4 | 5.0
CCc1n[nH]c(=S)n1/N=C/c1c(O)ccc2ccccc12 | -0.1 | -0.4 | -1.5 | 14.3 | -10.2 | -7.8
CCOC(=O)CSc1ccc2ccccc2n1 | -0.8 | -15.8 | -0.4 | 9.4 | 2.8 | -7.0
